Key:
Format in all cases: functional
Felis catus [1] = organism: Felis catus; assay: acetylcholine antagonist effect of compound on cat blood pressure at concentration 5.7*10e-7 in 6 min
Summary of the method: (§1)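 Adult cats under ip α-chloralose (80 mg/kg) plus pentobarbitone (6 mg/kg), bilaterally vagotomized and artificially respired. Carotid blood pressure was recorded. An iv acetylcholine dose giving 70–80% of maximal vasodepressor response was used. After iv test drug, acetylcholine responses were checked at 1 min and then every 2–3 min and expressed as % of control. Doses were given in mol/kg, escalating after recovery.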

Felis catus [2] = organism: Felis catus; assay: acetylcholine antagonist effect of compound on cat blood pressure at concentration 5.7*10e-7 in 10 min; summary of the method: as §1
Felis catus [3] = organism: Felis catus; assay: acetylcholine antagonist effect of compound on cat blood pressure at concentration 5.7*10e-7 in 17 min; summary of the method: as §1
Felis catus [4] = organism: Felis catus; assay: acetylcholine antagonist effect of compound on cat blood pressure at concentration 5.7*10e-7 in 29 min; summary of the method: as §1
Felis catus [5] = organism: Felis catus; assay: acetylcholine antagonist effect of compound on cat blood pressure at concentration 5.7*10e-7 in 1 min; summary of the method: as §1
Felis catus [6] = organism: Felis catus; assay: acetylcholine antagonist effect of compound on cat blood pressure at concentration 5.7*10e-7 in 13 min; summary of the method: as §1
Felis catus [7] = organism: Felis catus; assay: acetylcholine antagonist effect of compound on cat blood pressure at concentration 5.7*10e-7 in 4 min; summary of the method: as §1
Felis catus [8] = organism: Felis catus; assay: acetylcholine antagonist effect of compound on cat blood pressure at concentration 5.7*10e-7 in 21 min; summary of the method: as §1
Felis catus [9] = assay: acetylcholine antagonist effect of compound on cat blood pressure at concentration 5.7*10e-8 mol/kg in 1 min; summary of the method: as §1
Felis catus [10] = organism: Felis catus; assay: acetylcholine antagonist effect of compound on cat blood pressure at concentration 5.7*10e-8 in 3 min; summary of the method: as §1
Felis catus [11] = organism: Felis catus; assay: acetylcholine antagonist effect of compound on cat blood pressure at concentration 5.7*10e-8 in 9 min
Summary of the method: (§2)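 Adult cats anesthetized ip with α-chloralose (80 mg/kg) plus sodium pentobarbitone (6 mg/kg), bilaterally vagotomized, artificially respired. Carotid arterial pressure recorded. Drugs given iv via brachial vein. Acetylcholine dose giving 70-80% of maximal vasodepressor response used throughout. Test drug injected, acetylcholine response checked 1 min later, then every ~2-3 min. Value is % of control vasodepressor response to acetylcholine.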

Felis catus [12] = organism: Felis catus; assay: acetylcholine antagonist effect of compound on cat blood pressure at concentration 5.7*10e-8 in 4 min; summary of the method: as §2
Felis catus [13] = organism: Felis catus; assay: acetylcholine antagonist effect of compound on cat blood pressure at concentration 5.7*10e-8 in 5 min; summary of the method: as §2
Felis catus [14] = organism: Felis catus; assay: acetylcholine antagonist effect of compound on cat blood pressure at concentration 5.7*10e-7 in 25 min; summary of the method: as §1

Compound: C[N+]1(COC(=O)C(c2ccccc2)C2CCCC2)CCOCC1.[Cl-] (centres undefined)
- Response (Felis catus [1]): 0%
- Response (Felis catus [2]): 23%
- Response (Felis catus [3]): 59%
- Response (Felis catus [4]): 100%
- Response (Felis catus [5]): 0%
- Response (Felis catus [6]): 50%
- Response (Felis catus [7]): 0%
- Response (Felis catus [8]): 73%
- Response (Felis catus [9]): 0%
- Response (Felis catus [10]): 45%
- Response (Felis catus [11]): 100%
- Response (Felis catus [12]): 82%
- Response (Felis catus [13]): 90%
- Response (Felis catus [14]): 82%

From ChEMBL document CHEMBL1121584, “Soft drugs. 3. A new class of anticholinergic agents” (J Med Chem, 1980)
